The source of these data is ChEMBL document CHEMBL5543089, “Discovery of a novel, highly potent EZH2 PROTAC degrader for targeting non-canonical oncogenic functions of EZH2” (Eur J Med Chem, 2024).

Activity calls are given as the source filed them. The rule behind the calls is not given here. Some results are limits rather than exact numbers.

For series [1], the system named is BT-549. The experiment in a line: Anti-proliferative activity against human BT-549 cells spheroid TNBC model assessed as decrease in cell viability at 2.5 to 20 uM by Cell Titer Glo 3D assay. Format: functional, cell-based. The conditions noted are these: dose 2.5-20 µM. In short, it runs like this: (§1)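 BT549 cells were coated with nanoshuttle (1 μL per 2000 cells, 24 h) and magnetically levitated in low-adhesion plates. They were grown 7 days at 37 °C until a single solid spheroid formed, then treated 5 d with compound or DMSO. Spheroid area was measured from images, and viability by CellTiter-Glo 3D. Data are means ± SD of three biological experiments, analysed by one-way ANOVA.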
Background: ATP-based viability assays read luminescence as a measure of living cells.

The target of series [2] is Histone-lysine N-methyltransferase, H3 lysine-36 specific (Homo sapiens) (UniProt Q96L73). The experiment in a line: Inhibition of human NSD1 assessed as methyltransferase activity using Nucleosomes as substrate at 10 uM by radioisotope based MT HotSpot assay relative to control. In short, it runs like this:
(§2)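 Radioisotope-based methyltransferase assay (MT HotSpot) run by a contract lab. Compound was tested at 10 μM against a panel of 20 methyltransferases, in duplicate. Values are means ± SD of two replicates.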

Series [3] addresses Histone-lysine N-methyltransferase SETD7 (Homo sapiens) (UniProt Q8WTS6). In words: Inhibition of human SET7/9 assessed as methyltransferase activity using Core histone as substrate at 10 uM by radioisotope based MT HotSpot assay relative to control. The method, boiled down: as §2
Series [4] deals with Histone-lysine N-methyltransferase SUV39H2 (Homo sapiens) (UniProt Q9H5I1). In words: Inhibition of human SUV39H2 assessed as methyltransferase activity using Histone H3 as substrate at 10 uM by radioisotope based MT HotSpot assay relative to control.
The species named for the next series is Homo sapiens. The experiment in a line: Inhibition of human PRMT1 assessed as methyltransferase activity using Histone H4 /H4 (1-15)-Biotin as substrate at 10 uM by radioisotope based MT HotSpot assay relative to control. In short, it runs like this: as §2
Series [5] deals with von Hippel-Lindau disease tumor suppressor/Polycomb protein EED (Homo sapiens) (UniProt O75530+P40337). The experiment in a line: PROTAC activity at VHL/EED degradation in MLLr AML cell line human EOL1 cells assessed as protein degradation at 1 to 1000 nM measured after 1 to 24 hrs by Western blot analysis. Format: cell-based. The conditions noted are these: dose 1-1000 nM, time 1-24 hrs. The method, boiled down:
(§3)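 Cells were seeded at 0.5–2 million per well and treated for 24 h, or for the stated times at 300 nM in the time course. Lysis was in RIPA with protease inhibitors; ~10 μg protein was run on SDS-PAGE and blotted to PVDF. Detection used fluorescent immunoblotting for EZH2, EED and SUZ12, with β-actin as loading control. Blots are representative of two biological experiments.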
In general terms: A western blot detects proteins with antibodies after separation by electrophoresis.

The test system of the next series is EOL1. In words: Anti-proliferative activity against human EOL1 cells assessed as cell viability measured after 5 days incubation by CCK-8 assay. In kind it is functional, cell-based. The conditions noted are these: EOL1, 120 h. The method, boiled down: (§4)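 Cells plated at 3,000–10,000 per well and exposed to serial dilutions for 5 days at 37 °C. CCK-8 (1x) was added for 2–4 h, with absorbance read at 450 nm against a 690 nm reference. IC50 was taken from curve fits. Leukemia lines were grown in RPMI-1640, K562 in IMDM and MDA-MB-468 in DMEM, all with 10 % FBS. Values are means ± SD of two biological experiments (three for BT549 and MDA-MB-468).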
For orientation: Formazan colour is commonly taken as a measure of viable cells.

Series [6] addresses T1, von Hippel-Lindau disease tumor suppressor/Histone-lysine N-methyltransferase EZH2 (Homo sapiens, UniProt Q15910+P40337). The experiment in a line: PROTAC activity at VHL/EZH2 degradation in hMLLr AML cell line EOL1 cells assessed as protein degradation measured after 24 hrs by Western blot analysis. In kind it is cell-based. In short, it runs like this: as §3
Target sequence in this assay (Q15910 whole entry): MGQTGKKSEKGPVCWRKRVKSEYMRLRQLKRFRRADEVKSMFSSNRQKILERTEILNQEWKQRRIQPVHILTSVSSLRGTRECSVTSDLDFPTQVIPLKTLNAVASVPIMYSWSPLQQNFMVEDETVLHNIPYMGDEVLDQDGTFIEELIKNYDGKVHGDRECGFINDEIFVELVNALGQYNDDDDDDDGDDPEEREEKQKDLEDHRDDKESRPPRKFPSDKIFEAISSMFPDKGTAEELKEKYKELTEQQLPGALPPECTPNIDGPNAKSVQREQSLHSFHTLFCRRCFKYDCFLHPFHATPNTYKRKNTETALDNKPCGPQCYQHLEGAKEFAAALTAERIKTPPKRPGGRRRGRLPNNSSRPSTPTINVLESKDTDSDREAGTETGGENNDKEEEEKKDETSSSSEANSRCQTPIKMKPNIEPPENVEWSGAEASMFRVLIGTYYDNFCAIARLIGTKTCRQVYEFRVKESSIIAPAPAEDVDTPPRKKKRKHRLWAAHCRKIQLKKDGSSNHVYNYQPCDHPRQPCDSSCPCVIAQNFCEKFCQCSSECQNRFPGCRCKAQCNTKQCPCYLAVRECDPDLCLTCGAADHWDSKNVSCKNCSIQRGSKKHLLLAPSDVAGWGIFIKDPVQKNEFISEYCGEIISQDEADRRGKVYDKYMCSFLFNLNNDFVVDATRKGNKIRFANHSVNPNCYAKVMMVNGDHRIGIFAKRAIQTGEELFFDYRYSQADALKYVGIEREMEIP
Target sequence in this assay (P40337 whole entry): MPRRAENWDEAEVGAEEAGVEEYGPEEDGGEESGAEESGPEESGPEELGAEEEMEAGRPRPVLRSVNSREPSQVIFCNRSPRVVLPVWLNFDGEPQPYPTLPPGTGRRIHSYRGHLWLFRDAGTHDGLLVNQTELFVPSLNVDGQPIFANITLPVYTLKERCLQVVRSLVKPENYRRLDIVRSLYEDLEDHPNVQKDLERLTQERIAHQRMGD
For series [7], the target named is T1, von Hippel-Lindau disease tumor suppressor/Histone-lysine N-methyltransferase EZH2. In words: PROTAC activity at VHL/EZH2 degradation in MLLr AML cell line human EOL1 cells assessed as protein degradation at 0.5 uM measured after 24 hrs in presence of 5 uM VHL-1 by Western blot analysis. Format: cell-based. The method, boiled down:
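EOL-1 cells were pre-treated for 2 h with MLN4924 (0.05 μM), EPZ-6438 (5 μM) or VHL-1 (5 μM), then given 0.5 μM degrader for 24 h. EZH2 was assessed by Western blot against β-actin. Blots are representative of two biological experiments.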
Target sequence in this assay (P40337 whole entry, looked up): as the sequence (P40337 whole entry) above
Target sequence in this assay (Q15910 whole entry, looked up): as the sequence (Q15910 whole entry) above

Series [8] shares this target. In words: PROTAC activity at VHL/EZH2 degradation in MLLr AML cell line human EOL1 cells assessed as protein degradation at 0.5 uM measured after 24 hrs by Western blot analysis. Format: cell-based. In short, it runs like this: as §3
Target sequence in this assay (P40337 whole entry, looked up): as the sequence (P40337 whole entry) above
Target sequence in this assay (Q15910 whole entry, looked up): as the sequence (Q15910 whole entry) above
A short description of series [9]: Plasma concentration in mouse at 50 mg/kg, ip measured after 9 hrs. The conditions noted are these: in vivo.
Series [10] addresses Protein arginine N-methyltransferase 6 (Homo sapiens) (UniProt Q96LA8). The experiment in a line: Inhibition of human PRMT6 assessed as methyltransferase activity using GST-GAR as substrate at 10 uM by radioisotope based MT HotSpot assay relative to control. The method, boiled down: as §2
The subject of series [11] is BT-549. In words: Inhibition of cell growth in human BT-549 cell spheroid TNBC model assessed as reduction in size of spheroid at 2.5 to 20 uM measured after 5 days by 3D cell culture assay. In kind it is functional, cell-based. The conditions noted are these: dose 2.5-20 µM, time 5.0 day. In short, it runs like this:
as §1

Series [12] deals with Histone-lysine N-methyltransferase SUV39H1 (Homo sapiens) (UniProt O43463). The experiment in a line: Inhibition of human SUV39H1 assessed as methyltransferase activity using Histone H3 as substrate at 10 uM by radioisotope based MT HotSpot assay relative to control. In short, it runs like this: as §2
Series [13] has as its target T1, von Hippel-Lindau disease tumor suppressor/Histone-lysine N-methyltransferase EZH2. The experiment in a line: PROTAC activity at VHL/EZH2 degradation in human MV4-11 cells assessed as protein degradation at 0.03 to 0.3 microM measured after 24 hrs by Western blot analysis. The conditions noted are these: dose 0.03-0.3 µM. Format: cell-based. The method, boiled down: as §3
Target sequence in this assay (P40337 whole entry, looked up): as the sequence (P40337 whole entry) above
Target sequence in this assay (Q15910 whole entry, looked up): as the sequence (Q15910 whole entry) above

The target in series [14] is Histone-lysine N-methyltransferase SMYD3 (Homo sapiens) (UniProt Q9H7B4). In words: Inhibition of human SMYD3 assessed as methyltransferase activity using MEKK2 as substrate at 10 uM by radioisotope based MT HotSpot assay relative to control. In short, it runs like this: as §2
Series [15] concerns BT-549. The experiment in a line: Anti-proliferative activity against human BT-549 cells assessed as cell growth inhibition measured after 5 days incubation by CCK-8 assay. The conditions noted are these: BT-549, 120 h. In kind it is functional, cell-based. The method, boiled down: as §4
Series [16] addresses Protein arginine N-methyltransferase 8 (Homo sapiens) (UniProt Q9NR22). The experiment in a line: Inhibition of human PRMT8 assessed as methyltransferase activity using Histone H4 as substrate at 10 uM by radioisotope based MT HotSpot assay relative to control. The method, boiled down: as §2
The next series relates to MV4-11. The experiment in a line: Anti-proliferative activity against human MV4-11 cells assessed as cell viability measured after 5 days incubation by CCK-8 assay. In kind it is functional, cell-based. The conditions noted are these: MV4-11, 120 h. In short, it runs like this:
as §4

Series [17] has as its target Histone-lysine N-methyltransferase EZH2 (Homo sapiens) (UniProt Q15910). The experiment in a line: Inhibition of human EZH2 assessed as methyltransferase activity using Core Histone as substrate at 10 uM by radioisotope based MT HotSpot assay relative to control. The method, boiled down: as §2
Series [18] addresses T1, von Hippel-Lindau disease tumor suppressor/Histone-lysine N-methyltransferase EZH2. The experiment in a line: PROTAC activity at VHL/EZH2 degradation in human MDA-MB-468 cells assessed as protein degradation at 0.1 to 3 uM measured after 48 hrs by Western blot analysis. In kind it is cell-based. The conditions noted are these: dose 0.1-3 µM. The method, boiled down: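 BT549 (RPMI-1640) and MDA-MB-468 (DMEM) cells were treated for 48 h. RIPA lysates (~10 μg) were immunoblotted for EZH2 with β-actin as loading control. Blots are representative of three biological experiments.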
Target sequence in this assay (P40337 whole entry, looked up): as the sequence (P40337 whole entry) above
Target sequence in this assay (Q15910 whole entry, looked up): as the sequence (Q15910 whole entry) above

Chain of Histone-lysine N-methyltransferase EZH2 (Homo sapiens) (Q15910 whole entry, looked up): as the sequence (Q15910 whole entry) above
Chain of Histone-lysine N-methyltransferase SUV39H2 (Homo sapiens) (Q9H5I1 whole entry, looked up): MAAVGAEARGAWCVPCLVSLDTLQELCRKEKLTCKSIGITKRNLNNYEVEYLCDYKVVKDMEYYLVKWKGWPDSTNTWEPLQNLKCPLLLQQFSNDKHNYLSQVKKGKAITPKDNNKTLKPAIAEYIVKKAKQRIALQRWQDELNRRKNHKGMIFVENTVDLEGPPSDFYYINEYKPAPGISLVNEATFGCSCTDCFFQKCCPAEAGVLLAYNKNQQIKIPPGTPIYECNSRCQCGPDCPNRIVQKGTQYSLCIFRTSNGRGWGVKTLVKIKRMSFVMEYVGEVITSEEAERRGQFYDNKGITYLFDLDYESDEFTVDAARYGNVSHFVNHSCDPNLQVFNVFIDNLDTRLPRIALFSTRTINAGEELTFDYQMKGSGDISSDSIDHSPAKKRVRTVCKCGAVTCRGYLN
Chain of Histone-lysine N-methyltransferase, H3 lysine-36 specific (Homo sapiens) (Q96L73 whole entry): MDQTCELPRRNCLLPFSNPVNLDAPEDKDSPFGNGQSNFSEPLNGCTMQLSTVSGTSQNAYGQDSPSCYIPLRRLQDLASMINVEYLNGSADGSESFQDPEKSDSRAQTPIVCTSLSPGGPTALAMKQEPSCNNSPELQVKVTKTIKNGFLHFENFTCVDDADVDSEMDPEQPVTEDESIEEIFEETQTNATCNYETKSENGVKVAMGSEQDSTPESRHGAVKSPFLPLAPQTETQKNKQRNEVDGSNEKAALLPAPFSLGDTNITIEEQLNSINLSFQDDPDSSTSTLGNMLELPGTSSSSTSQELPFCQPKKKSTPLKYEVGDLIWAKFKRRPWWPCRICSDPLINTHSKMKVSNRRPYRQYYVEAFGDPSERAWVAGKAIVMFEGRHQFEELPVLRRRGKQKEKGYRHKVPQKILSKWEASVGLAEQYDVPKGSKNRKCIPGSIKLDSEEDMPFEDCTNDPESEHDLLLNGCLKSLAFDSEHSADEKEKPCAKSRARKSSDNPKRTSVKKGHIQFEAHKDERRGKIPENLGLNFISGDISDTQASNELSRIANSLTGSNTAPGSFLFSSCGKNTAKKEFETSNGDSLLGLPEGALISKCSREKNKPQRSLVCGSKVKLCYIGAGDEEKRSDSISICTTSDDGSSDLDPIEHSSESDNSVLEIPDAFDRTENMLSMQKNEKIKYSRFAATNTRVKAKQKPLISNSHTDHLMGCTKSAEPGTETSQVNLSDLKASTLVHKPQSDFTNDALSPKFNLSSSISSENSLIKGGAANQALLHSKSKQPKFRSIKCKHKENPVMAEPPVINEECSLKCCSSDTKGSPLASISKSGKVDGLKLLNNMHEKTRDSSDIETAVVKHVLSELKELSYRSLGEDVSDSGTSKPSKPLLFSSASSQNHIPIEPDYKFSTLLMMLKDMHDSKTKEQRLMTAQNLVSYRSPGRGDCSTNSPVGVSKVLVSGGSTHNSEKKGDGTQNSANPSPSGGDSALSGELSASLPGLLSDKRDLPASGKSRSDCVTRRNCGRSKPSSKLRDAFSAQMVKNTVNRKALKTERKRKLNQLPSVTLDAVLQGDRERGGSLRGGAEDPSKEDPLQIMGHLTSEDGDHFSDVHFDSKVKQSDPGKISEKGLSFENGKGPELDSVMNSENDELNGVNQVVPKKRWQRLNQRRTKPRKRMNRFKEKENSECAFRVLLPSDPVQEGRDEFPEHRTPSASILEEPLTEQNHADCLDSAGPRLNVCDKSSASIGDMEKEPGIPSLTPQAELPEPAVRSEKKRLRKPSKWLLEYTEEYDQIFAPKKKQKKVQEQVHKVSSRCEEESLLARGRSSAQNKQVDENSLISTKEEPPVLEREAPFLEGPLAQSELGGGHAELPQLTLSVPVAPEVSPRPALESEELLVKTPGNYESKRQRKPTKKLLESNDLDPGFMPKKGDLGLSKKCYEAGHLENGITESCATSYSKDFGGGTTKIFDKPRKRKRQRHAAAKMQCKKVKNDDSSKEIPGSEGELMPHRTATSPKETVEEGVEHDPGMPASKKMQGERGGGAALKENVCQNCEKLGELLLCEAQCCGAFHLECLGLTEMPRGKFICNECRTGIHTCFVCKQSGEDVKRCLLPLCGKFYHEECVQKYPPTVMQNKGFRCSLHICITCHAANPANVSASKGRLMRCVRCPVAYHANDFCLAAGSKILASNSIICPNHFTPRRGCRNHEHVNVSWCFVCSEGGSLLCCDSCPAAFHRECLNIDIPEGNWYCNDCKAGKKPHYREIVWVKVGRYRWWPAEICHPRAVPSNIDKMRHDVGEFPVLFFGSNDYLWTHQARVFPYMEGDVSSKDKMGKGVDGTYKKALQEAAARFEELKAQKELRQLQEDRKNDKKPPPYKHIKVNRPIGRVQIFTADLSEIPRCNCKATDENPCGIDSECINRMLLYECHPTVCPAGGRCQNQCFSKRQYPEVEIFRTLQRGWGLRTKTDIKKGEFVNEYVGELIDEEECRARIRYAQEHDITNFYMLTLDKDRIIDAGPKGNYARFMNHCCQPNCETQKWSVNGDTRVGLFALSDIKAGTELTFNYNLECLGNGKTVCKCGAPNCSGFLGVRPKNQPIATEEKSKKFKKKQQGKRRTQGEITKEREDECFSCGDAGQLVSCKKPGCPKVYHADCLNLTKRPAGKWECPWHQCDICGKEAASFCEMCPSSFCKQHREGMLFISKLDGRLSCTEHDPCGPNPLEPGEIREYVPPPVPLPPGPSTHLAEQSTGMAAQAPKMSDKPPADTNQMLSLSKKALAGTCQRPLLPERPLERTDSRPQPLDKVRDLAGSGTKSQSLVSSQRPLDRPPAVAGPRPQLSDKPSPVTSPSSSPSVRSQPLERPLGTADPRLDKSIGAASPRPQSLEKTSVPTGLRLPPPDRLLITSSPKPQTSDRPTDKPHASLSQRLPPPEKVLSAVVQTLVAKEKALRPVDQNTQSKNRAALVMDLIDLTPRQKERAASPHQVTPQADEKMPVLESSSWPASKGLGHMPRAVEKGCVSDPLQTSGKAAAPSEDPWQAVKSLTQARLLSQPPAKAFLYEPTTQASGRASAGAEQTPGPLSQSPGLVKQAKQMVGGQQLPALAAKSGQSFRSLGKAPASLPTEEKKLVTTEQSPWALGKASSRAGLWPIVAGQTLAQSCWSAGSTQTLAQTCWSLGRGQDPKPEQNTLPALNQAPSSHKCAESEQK
Chain of Protein arginine N-methyltransferase 6 (Homo sapiens) (Q96LA8 whole entry, looked up): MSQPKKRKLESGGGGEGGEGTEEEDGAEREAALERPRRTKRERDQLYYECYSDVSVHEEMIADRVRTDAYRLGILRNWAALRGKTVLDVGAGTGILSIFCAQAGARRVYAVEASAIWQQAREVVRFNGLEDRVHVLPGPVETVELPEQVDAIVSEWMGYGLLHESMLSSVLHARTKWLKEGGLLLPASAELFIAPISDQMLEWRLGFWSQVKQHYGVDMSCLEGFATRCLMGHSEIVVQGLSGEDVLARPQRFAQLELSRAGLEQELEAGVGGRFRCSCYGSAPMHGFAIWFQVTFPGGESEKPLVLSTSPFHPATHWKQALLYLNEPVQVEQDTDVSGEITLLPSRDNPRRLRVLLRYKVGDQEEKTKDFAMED

A word on the inhibition: it is the relative decrease from the control value, in per cent. Broadly, the IC50 is the concentration at which inhibition is half-maximal. By DC50 is commonly meant the concentration giving 50% degradation. For `CCN(c1cc(-c2ccc(CN3CCN(CCC(=O)NCCCCCCCCCCC(=O)N[C@H](C(=O)N4C[C@H](O)C[C@H]4C(=O)NCc4ccc(-c5scnc5C)cc4)C(C)(C)C)CC3)cc2)cc(C(=O)NCc2c(C)cc(C)[nH]c2=O)c1C)C1CCOCC1`, the result (in the series on BT-549 [1]; in series [5]; in series [8]; in series [18]) was Active. Further, the inhibition (in series [2]; in [3]; in series [4]; in the series listed under Homo sapiens; in series [10]; in series [12]) was less than 50% in each case. The inhibition in series [14] and in series [16] was less than 50% throughout. For the same compound, the values for the IC50 in the series with EOL1, in the series with BT-549 [15] and with MV4-11 were 110 nM, 1450 nM and 170 nM, respectively. For the same compound, in [6], the 50% degradation concentration (DC50) was 34.4 nM. The result in series [7] was inactive. In addition, in series [9], the plasma concentration entry is “Stable”. Besides, the inhibition result (with BT-549 [11]; in [17]) was “Active” throughout. Further, the Activity in series [13] was found to be 100%.
